# In publication PMC2836884 (Journal of Acquired Immune Deficiency Syndromes (1999), 2009):
# Where two headings read alike, the source gives them in different places.
# What was measured:
# [1] = system: HIV; details: 8 mg/kg twice daily with AZT or 3TC; previously untreated children; cited from earlier work
# [2] = children receiving 8 mg/kg, primarily prepubescent; Jullien et al; cited from earlier work
# [3] = adults receiving 600 mg (approximately 8 mg/kg); Weller et al; cited from earlier work
# [4] = in vivo, cited from earlier work
# [5] = in vivo, po; cited from earlier work
# [6] = adults n = 12 (24–48 yrs), cited from earlier work
# [7] = system: cytochrome P450 system; details: cited from earlier work
# [8] = type: in vivo, human
# Procedure, shortened: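 HIV-1–infected patients aged 9–18 y, Tanner-stratified; one oral-solution dose of 8 mg/kg (max 600 mg) with water, fasted from 1 h before to 2 h after. Heparinised plasma sampled at 0–8 h (10 points) and assayed by reversed-phase HPLC-UV. Per-subject 1-compartment zero-order-absorption fit by weighted least squares gave kel and CL/F; Tmax by inspection; AUC 0–8 h.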
# [9] = adults, cited from earlier work
# [10] = children n = 22 (3 mo to 13 yrs), cited from earlier work
structure (smiles),measurement,setting,value
"Nc1nc(NC2CC2)c2ncn([C@H]3C=C[C@@H](CO)C3)c2n1 [ABC, Abacavir]",reduction in viral load versus AZT/3TC combination,[1],larger reduction in viral load
same,mean CL/F,[2],15.8 mL/min per kg
same,mean CL/F,[3],11.5 mL/min per kg
same,"oral clearance, adjusted for body size, higher for children than adults",[4]; po,approximately 2 times
same,systemic exposure (AUC) in children lower than adult values,[4],approximately 50%
same,amount eliminated unchanged in the urine,[5],< 5%
same,AUC,[6]; single dose 4 mg/kg,6000 ng·h/mL
same,CL/F,[6]; single dose 4 mg/kg,13.4 mL/min per kg
same,Cmax,[6]; single dose 4 mg/kg,2900 ng/mL
same,t½,[6]; single dose 4 mg/kg,1.2 h
same,CL/F,[6]; single dose 8 mg/kg (600 mg),10.2 mL/min per kg
same,AUC,[6]; single dose 8 mg/kg,15700 ng·h/mL
same,Cmax,[6]; single dose 8 mg/kg,4700 ng/mL
same,t½,[6]; single dose 8 mg/kg,1.7 h
same,substrate or inhibitor of the cytochrome P450 system,[7],not a substrate or inhibitor of the cytochrome P450 system
same,Intersubject variation of CL/F referenced to body weight,[8]; all subjects,more than 8 fold
same,share of the total AUC in the period after 8 hours,"[8]; all subjects, estimated",< 3%
same,Tmax,"[8]; both, human, plasma, po, 8 mg/kg",1 h
same,AUC,[9]; recommended dose 300 mg twice daily,5000 to 6000 ng·h/mL
same,AUC,"[9]; single-dose studies, 600 mg",11000 to 16000 ng·h/mL
same,AUC,[10]; single dose 4 mg/kg,2800 ng·h/mL
same,CL/F,[10]; single dose 4 mg/kg,27.4 mL/min per kg
same,Cmax,[10]; single dose 4 mg/kg,1700 ng/mL
same,t½,[10]; single dose 4 mg/kg,0.9 h
same,AUC,[10]; single dose 8 mg/kg,8100 ng·h/mL
same,CL/F,[10]; single dose 8 mg/kg,18.9 mL/min per kg
same,Cmax,[10]; single dose 8 mg/kg,3900 ng/mL
same,t½,[10]; single dose 8 mg/kg,1.1 h
